Assay results gathered from unrelated publications.
Lines come from different studies, so protocols differ.
Target: Activin receptor type-1B (ACVR1B, Homo sapiens, UniProt P36896)
One construct used (P36896 24-505): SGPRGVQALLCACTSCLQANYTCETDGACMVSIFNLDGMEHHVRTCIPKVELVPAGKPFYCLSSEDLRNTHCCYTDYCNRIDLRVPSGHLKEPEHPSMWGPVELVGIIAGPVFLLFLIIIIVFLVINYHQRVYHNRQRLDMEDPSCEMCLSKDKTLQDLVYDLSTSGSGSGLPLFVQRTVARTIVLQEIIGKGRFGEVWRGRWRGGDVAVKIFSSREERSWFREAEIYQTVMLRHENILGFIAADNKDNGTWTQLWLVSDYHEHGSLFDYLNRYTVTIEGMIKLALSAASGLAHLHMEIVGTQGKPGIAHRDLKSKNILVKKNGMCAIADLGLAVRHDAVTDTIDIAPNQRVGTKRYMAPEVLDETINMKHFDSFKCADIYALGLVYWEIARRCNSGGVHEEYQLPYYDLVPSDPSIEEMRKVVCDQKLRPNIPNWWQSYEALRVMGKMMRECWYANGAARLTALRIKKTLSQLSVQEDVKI

With `CN([C@@H]1CCc2c(CC(=O)O)c3cc(S(C)(=O)=O)ccc3n2C1)S(=O)(=O)c1ccc(F)cc1` the remaining binding was 99% (cell-free assay; competition with immobilised ligand; 1 µM).
With `CN(C)C1CCN(CC#Cc2nn(C3CCCC3)c3nc(NCc4ccccc4)ncc23)C1` (centres unmarked) the inhibition was -8% (enzyme activity; inhibitor; FRET; 10 µM).
The remaining activity of `CCCOc1ccc(OC)c(F)c1C(=O)c1ccc(C(=O)N[C@@H]2CNC[C@H]2NC(=O)c2ccc3[nH]ncc3c2)cc1` is reported as 91% (enzyme activity; inhibitor; 10 µM).
The remaining activity of `Cc1ccc(C(=O)Nc2ccc(CN3CCN(C)CC3)c(C(F)(F)F)c2)cc1C#Cc1cnc2cccnn12` is reported as 100% (enzyme activity; 23.5 nM).
For `O=C(N1CCS(=O)(=O)CC1)N1C[C@H](c2ccc(OC(F)(F)F)cc2)C[C@H](c2nc(C3CC3)no2)C1`, the remaining binding was 100% (cell-free assay; competition with immobilised ligand; 1 µM).
`O=c1cc(-c2cccc3c2Sc2ccccc2S3)oc(N2CCOCC2)c1` gave a remaining activity of 114% (enzyme activity; inhibitor; 0.5 µM).
`CNC(=O)c1cc(Oc2ccc(NC(=O)Nc3ccc(Cl)c(C(F)(F)F)c3)cc2)ccn1` gave an inhibition of 17% (cell-free assay; inhibitor; 10 µM).
For `Cn1nc(C(=O)NCc2ccc(C(=O)O)cc2)cc1-c1ccc2[nH]ccc2c1`, the remaining binding was 83% (cell-free assay; competition with immobilised ligand; 0.1 µM).
`CCCS(=O)(=O)Nc1ccc(F)c(C(=O)c2c[nH]c3ncc(-c4ccc(Cl)cc4)cc23)c1F` gave an inhibition of less than 10% (enzyme activity; inhibitor; 1 µM).
With `Cc1ccc(NC(=O)c2ccc(C)c(C(F)(F)F)c2)cc1C#Cc1nn(C2CCC(O)CC2)c2ncnc(N)c12` (centres unmarked) the remaining signal was 79% (cell-free assay; 10 µM).
With `N#CCCc1ccc2c(c1)-c1[nH]c3ccc([N+](=O)[O-])cc3c1CC(=O)N2` the remaining signal was 110% (cell-free assay; 0.5 µM).
With `COc1cc2ncnc(Nc3ccc(Oc4ccccc4)c(C)c3C)c2cc1OC` the inhibition was -3% (enzyme activity; inhibitor; 1 µM).
The remaining activity of `CCN(CC)c1ccc(C2=NNC(=O)CC2C)cc1[N+](=O)[O-]` (centres unmarked) is reported as 109% (enzyme activity; inhibitor; 10 µM).
With `CCOCCn1cc(C(=O)Nc2ccc(-n3nc(-c4cccnc4)cc3C(F)(F)F)cn2)ccc1=O` the remaining binding was 79% (cell-free assay; competition with immobilised ligand; 1 µM).
With `CCN1CCC2(CC1)NC(=O)c1c(c3ccc(Cl)c(Cl)c3n1C)C2C#N` (racemic) the ΔTm was 0 °C (thermal stability; DSF; 10 µM).
The remaining activity of `O=C(Nc1cnn(-c2csc(C(=O)NC3COC3)c2)c1)Nc1ccccc1Cl` is reported as 124% (enzyme activity; inhibitor; 5 µM).
For `CC1(C)NC(=O)c2[nH]c3c(Cl)c(Cl)ccc3c2C1C#N` (centres unmarked), the ΔTm was 1.6 °C (thermal stability; DSF; 10 µM).
`Cc1ccc(Nc2nccc(N(C)c3ccc4c(C)n(C)nc4c3)n2)cc1S(N)(=O)=O` has an inhibition of 17% (cell-free assay; inhibitor; 10 µM).
For `CN1CCC2(CC1)NC(=O)c1c(c3ccc(Cl)c(Cl)c3n1C)C2C#N` (racemic), the ΔTm was 0.3 °C (thermal stability; DSF; 10 µM).
`Cn1cc(Cl)c2c(Oc3c(F)cc(Nc4cc(Cl)nc(N)n4)cc3F)ccnc21` gave a remaining binding of 98% (cell-free assay; competition with immobilised ligand; 0.1 µM).
